{"source": "the RNAGym collection of RNA variant scans (doi:10.1126/science.aae0568)", "parents": {"B1": {"name": "tRNA (parent)", "chain": "GUUCCGUUGGCGUAAUGGUAACGCGUCUCCCUCCUAAGGAGAAGACUGCGGGUUCGAGUCCCGUACGGAACG"}}, "note": "This sample holds only a part of the variants without activity."}
{"variants_of": "B1", "experiment": "yeast fitness relative to wild type (ratio to wild type); higher = fitter; tRNA-Arg(CCU), competitive growth, 37 C, YPD", "summary_of_the_method": "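For this measurement, the tRNA-Arg(CCU) gene was varied by chemical synthesis at a 3% per-site mutation rate across 69 sites, and each variant was placed at the native genomic locus in Saccharomyces cerevisiae. The pooled strains went through a 24-hour competition in YPD at 37°C in six parallel replicates, with amplicons from start and end populations read by 100-nucleotide paired-end sequencing. Darwinian fitness relative to wild type followed from the change in each genotype's frequency. Genotypes needed ≥ 100 starting reads, and estimates < 0.5 were set to 0.5.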"}
{"variant": "G9C G23A C33G", "yeast fitness": "≤ 0.5"}
{"variant": "G9C C22G C30A A42U U59C", "yeast fitness": "≤ 0.5"}
{"variant": "G9C C29U A36U G63A G67A", "yeast fitness": "≤ 0.5"}
{"variant": "G9C G10C G18C C33U G44C C46U C62U", "yeast fitness": 0.599}
{"variant": "G9C A70C", "yeast fitness": 0.866}
{"variant": "G9C C27A A70G", "yeast fitness": 0.539}
{"variant": "G9C G18C", "yeast fitness": 0.525}
{"variant": "G9C C11G", "yeast fitness": 0.525}
{"variant": "G9C C29U C55U", "yeast fitness": 0.572}
{"variant": "G9C C29U C55G", "yeast fitness": "≤ 0.5"}
{"variant": "G9C G18C U32G G41C C46U", "yeast fitness": "≤ 0.5"}
{"variant": "G9C C46U C49U", "yeast fitness": 0.692}
{"variant": "G9C G18A C22G C29U U32G A57U", "yeast fitness": "≤ 0.5"}
{"variant": "G9C G41A C55U U59A A70U", "yeast fitness": "≤ 0.5"}
{"variant": "G9C C11A G23A A37U C60U", "yeast fitness": "≤ 0.5"}
{"variant": "G9C C30A U35C C46G U54C G67C", "yeast fitness": "≤ 0.5"}
{"variant": "G9C C11G G58A", "yeast fitness": "≤ 0.5"}
{"variant": "G9C C24U C34A G44C C46U G48A A69G", "yeast fitness": "≤ 0.5"}
{"variant": "G9C G10A C29U A37U C62U G67A A70C", "yeast fitness": "≤ 0.5"}
{"variant": "G9C C31G A40C C66U", "yeast fitness": "≤ 0.5"}
{"variant": "G9C C46U G48C C62U", "yeast fitness": "≤ 0.5"}
{"variant": "G9C A43C C55G", "yeast fitness": "≤ 0.5"}
{"variant": "G9C C22A C34A", "yeast fitness": "≤ 0.5"}
{"variant": "G9C G39C C55G C62G A65C", "yeast fitness": "≤ 0.5"}
{"variant": "G9C C62U G67C", "yeast fitness": "≤ 0.5"}
{"variant": "G9C C29U C34G G48C C62U", "yeast fitness": 0.782}
{"variant": "G9C C66A", "yeast fitness": "≤ 0.5"}
{"variant": "G9C C66U", "yeast fitness": 0.621}
{"variant": "G9C C30G G68C", "yeast fitness": "≤ 0.5"}
{"variant": "G9C C11U G18C C31A", "yeast fitness": "≤ 0.5"}
{"variant": "G9C C11A A14G U47G A69C", "yeast fitness": "≤ 0.5"}
{"variant": "G9C G39C", "yeast fitness": 0.64}
{"variant": "G9C G12C C31A A40U G67A", "yeast fitness": 0.557}
{"variant": "G9C C24U C30G", "yeast fitness": "≤ 0.5"}
{"variant": "G9C G12C U47G G67C", "yeast fitness": 0.607}
{"variant": "G9C C22G C33G G63C A70G", "yeast fitness": 0.6}
{"variant": "G9C C55G", "yeast fitness": 0.542}
{"variant": "G9C C22G C30U", "yeast fitness": 0.648}
{"variant": "G9C C49U C55U U64C", "yeast fitness": "≤ 0.5"}
{"variant": "G9C C30A C60U", "yeast fitness": 0.655}
{"variant": "G9C G23A A40C C55G A65G", "yeast fitness": "≤ 0.5"}
{"variant": "G9C C33A A43C", "yeast fitness": "≤ 0.5"}
{"variant": "G9C C49G", "yeast fitness": 0.63}
{"variant": "G9C C49U", "yeast fitness": 0.703}
{"variant": "G9C C24A C62G A69C", "yeast fitness": "≤ 0.5"}
{"variant": "G9C C24G G39C C55U A65C", "yeast fitness": "≤ 0.5"}
{"variant": "G9C C11G G56A", "yeast fitness": "≤ 0.5"}
{"variant": "G9C C60G", "yeast fitness": 0.53}
{"variant": "G9C C60U", "yeast fitness": 0.618}
{"variant": "G9C C29G C30G G41A", "yeast fitness": "≤ 0.5"}
{"variant": "G9C G23A C34U", "yeast fitness": 0.655}
{"variant": "G9C A43C A57U G63A", "yeast fitness": "≤ 0.5"}
{"variant": "G9C C29U C30A G56A", "yeast fitness": "≤ 0.5"}
{"variant": "G9C C22A G48C G63C", "yeast fitness": "≤ 0.5"}
{"variant": "G9C A65U", "yeast fitness": 0.774}
{"variant": "G9C A65G", "yeast fitness": 0.78}
{"variant": "G9C C24U C30G G51A C60U A69C", "yeast fitness": "≤ 0.5"}
{"variant": "G9C C24G C60U U64A", "yeast fitness": "≤ 0.5"}
{"variant": "G9C C24U U26G U54G", "yeast fitness": "≤ 0.5"}
{"variant": "G9C G10C C29G C66U", "yeast fitness": "≤ 0.5"}
{"variant": "G9C G17A U19C G23A A42G C49U C55U", "yeast fitness": "≤ 0.5"}
{"variant": "G9C C30U U47A G67C", "yeast fitness": 0.559}
{"variant": "G9C C34A A57U", "yeast fitness": "≤ 0.5"}
{"variant": "G9C G12A C29A G38A A69G", "yeast fitness": "≤ 0.5"}
{"variant": "G9C C29U A70G", "yeast fitness": 0.602}
{"variant": "G9C C27A C29U A37C", "yeast fitness": 0.637}
{"variant": "G9C C29U", "yeast fitness": 0.674}
{"variant": "G9C C31G C66A G68C", "yeast fitness": 0.553}
{"variant": "G9C C31G U32G", "yeast fitness": "≤ 0.5"}
{"variant": "G9C C27U A40U A65G", "yeast fitness": "≤ 0.5"}
{"variant": "G9C G17A U64C", "yeast fitness": "≤ 0.5"}
{"variant": "G9C C24G", "yeast fitness": "≤ 0.5"}
{"variant": "G9C C24A", "yeast fitness": "≤ 0.5"}
{"variant": "G9C C29U A36U G67A", "yeast fitness": 0.501}
{"variant": "G9C C34G", "yeast fitness": 0.548}
{"variant": "G9C C34U", "yeast fitness": 0.776}
{"variant": "G9C C34A", "yeast fitness": 0.536}
{"variant": "G9C C11G C24U C31U G67U", "yeast fitness": "≤ 0.5"}
{"variant": "G9C C22G C61A", "yeast fitness": 0.611}
{"variant": "G9C C24G A40U C55A", "yeast fitness": "≤ 0.5"}
{"variant": "G9C G23A C34U C66G", "yeast fitness": "≤ 0.5"}
{"variant": "G9C C24G G41A G52A C66U", "yeast fitness": 0.602}
{"variant": "G9C C11G C24U", "yeast fitness": "≤ 0.5"}
{"variant": "G9C G10C C33U G48C C55G", "yeast fitness": "≤ 0.5"}
